The list is not random: actives were taken first. Their share in the collection is about 3.7%.
Calpain2 inh: blocks pig calpain II enzyme activity. inhibition, % at 16 µM. 220,000 compounds, 0.37% hits. purified calpain II, fluorogenic peptide substrate, 30 min;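 active means inhibition above about 50%, limit read from the data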
Arbovirus anti: blocks arbovirus infection; 200,000 compounds, 0.37% hits; inhibition, % at 10 µM; arbovirus infection cell-based antiviral screen; AID 1251; in the data active means inhibition above about 30%
KCC2 mod: modulators of human KCC2 chloride dependent transport; 190,000 compounds, 2.2% hits; Q9H2X9; B-score of Tl+ flux slope (higher = more flux/activation; lower = inhibition) at 10 µM; AID 1456; KCC2 cells, thallium flux FluoZin-2 fluorescence;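 active means thallium flux slope and its plate-corrected score both differing from the plate sample mean at a set confidence after two filtering rounds, in either direction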;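 further: slope of fluorescence scaled to starting intensity during 10 to 20 s after thallium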
PKD1 kinase inh: blocks activity of human protein kinase D1; Q15139; AID 797; inhibition, % (no concentration beside the values); 200,000 compounds, 0.056% hits; PKD1 kinase fluorescence polarization assay; in the data active means inhibition above about 50%
ROMK mod: modulators of human ROMK potassium channel; P48048; Tet-inducible ROMK, thallium flux fluorescence; actives lie on both sides; B-score at 10 µM; 130,000 compounds, 2% hits;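 active means signal ratio slope over the read window, or its plate-corrected B-score, at least 3 SD from the plate mean, either direction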;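 further: B-score of the F/F0 ratio slope over 7 to 12 s after thallium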
Mdm2 ligase inh: Mdm2 E3 ligase (human) inhibition | Q00987 | signal enhancement, % at 5 µM | cell-based MDM2 ubiquitination luciferase reporter, 2 h; 0 = plate control, 100 = twice control, blank-subtracted | AID 1230 | 210,000 compounds, 0.11% hits;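 active means signal enhancement of 30% or more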;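 further: luminescence tracks abundance of the self-degrading MDM2-luciferase fusion protein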
Target sequence (Q00987 whole entry, looked up, the tested form may be a part): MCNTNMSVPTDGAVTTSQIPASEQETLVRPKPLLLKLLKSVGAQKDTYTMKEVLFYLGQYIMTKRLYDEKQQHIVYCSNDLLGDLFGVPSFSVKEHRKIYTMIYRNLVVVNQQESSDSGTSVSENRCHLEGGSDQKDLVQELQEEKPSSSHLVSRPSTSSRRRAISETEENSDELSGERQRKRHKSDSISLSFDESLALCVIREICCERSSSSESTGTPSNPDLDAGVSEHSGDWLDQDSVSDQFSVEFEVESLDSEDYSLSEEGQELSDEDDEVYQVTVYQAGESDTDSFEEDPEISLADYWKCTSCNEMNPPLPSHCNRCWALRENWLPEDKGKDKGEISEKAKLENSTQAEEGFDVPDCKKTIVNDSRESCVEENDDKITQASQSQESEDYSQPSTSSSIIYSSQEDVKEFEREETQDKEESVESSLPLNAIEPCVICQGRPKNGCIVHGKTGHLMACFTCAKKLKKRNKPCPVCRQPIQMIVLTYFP
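Test system: stable mammalian line carrying autodegrading MDM2–luciferase fusion reporter; quantity: 2000 cells in each well; times: 4 h cell settling then 2 h compound exposure, 37 °C; detection: luminescence with SteadyLite reagent, 15 min at room temperature; evaluation: percent signal gain over controls, blank-subtracted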
ROMK hit retest: confirmation of human ROMK potassium channel modulators; shares compounds with ROMK mod; ROMK thallium flux, fluorescence ratio; active compounds read low; normalized thallium flux (F/F0 slope) at 10 µM; 3,000 compounds, 54% hits;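 active means Flux at 10 µM at least 3 SD below or above vehicle control mean in one or both replicates; inconclusive means no clear call, values can overlap the other calls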
* hit, by the source's call.

What do the screens show for `COc1cccc(-c2nc(=S)c3c(o2)CCCC3)c1`?
Calpain2 inh: 1.2; Arbovirus anti: 0.9; KCC2 mod: 2.59; PKD1 kinase inh: -8.7; ROMK mod: 0.265; Mdm2 ligase inh: -13.4

Results for O=C(/C=C/c1cccs1)NC(=S)NNC(=O)Cc1cccs1 ?
Calpain2 inh: -18.9; Arbovirus anti: -34.3; KCC2 mod: 1.79; PKD1 kinase inh: -0.3; Mdm2 ligase inh: -0.8

How did COc1ccc(S(=O)(=O)NCC(c2cccnc2)N2CCN(c3ccc(F)cc3)CC2)cc1C (stereo unspecified) do in these assays?
Calpain2 inh: 3.5; Arbovirus anti: 6.2; KCC2 mod: -0.964; PKD1 kinase inh: -15.5; ROMK mod: -3.85*; Mdm2 ligase inh: -2.0; ROMK hit retest: 0.0743

Results for Cc1cccc(-c2nc(CN3CCCC(C(=O)NC4CCCCCC4)C3)c(C)o2)c1 (stereo unspecified) ?
Calpain2 inh: -2.5; Arbovirus anti: -18.4; PKD1 kinase inh: 1.7; ROMK mod: -3.52*; Mdm2 ligase inh: -20.1; ROMK hit retest: 0.0624*

What do the screens show for `Cc1nc(C(C)NC(=O)CCc2nnc(CCCc3ccccc3)o2)c(C)s1` (stereo unspecified)?
Calpain2 inh: 14.0; Arbovirus anti: -1.9; KCC2 mod: -0.828; PKD1 kinase inh: -1.3; ROMK mod: 0.559; Mdm2 ligase inh: -7.6

What do the screens show for `C=CCOC(=O)C(C#N)c1nc2ccccc2nc1N1CCN(Cc2ccc3c(c2)OCO3)CC1` (stereo unspecified)?
Calpain2 inh: -51.4; Arbovirus anti: -6.2; KCC2 mod: -0.254; PKD1 kinase inh: 6.9; ROMK mod: -3.18*; Mdm2 ligase inh: -9.0; ROMK hit retest: 0.063*

How did O=C(c1cccc(Cl)c1)N1CCC(=O)N(C(COCc2cccc(Cl)c2)Cc2ccccc2)CC1 (stereo unspecified) do in these assays?
Calpain2 inh: -2.4; Arbovirus anti: -27.0; KCC2 mod: -1.88; PKD1 kinase inh: -12.9; ROMK mod: -2.7

What do the screens show for `CCC(C)NCCCOc1ccc(Cl)cc1C(C)(C)C` (stereo unspecified)?
Calpain2 inh: 33.9; Arbovirus anti: -16.7; KCC2 mod: 0.862; PKD1 kinase inh: -4.7; ROMK mod: 0.228; Mdm2 ligase inh: 12.8

Results for O=C(Cn1c(=O)n(CCc2c[nH]c3ccccc23)c(=O)c2cccnc21)Nc1ccccc1F ?
Calpain2 inh: -55.9; Arbovirus anti: 4.1; KCC2 mod: -0.0981; PKD1 kinase inh: -5.8; ROMK mod: 2.82*; ROMK hit retest: 0.0781

How did COc1ccc(/C=C/C(=O)Nc2cccc(F)c2)cc1S(=O)(=O)N1CCOCC1 do in these assays?
Calpain2 inh: 36.1; Arbovirus anti: 7.5; KCC2 mod: -0.193; PKD1 kinase inh: -2.6; ROMK mod: -0.858; Mdm2 ligase inh: -16.7; ROMK hit retest: 0.0642*

How did COC(=O)c1ccc(NC(=O)C2CC(=O)OC2c2ccccc2)cc1 (stereo unspecified) do in these assays?
Calpain2 inh: -0.4; KCC2 mod: 1.32; Mdm2 ligase inh: -0.9; ROMK hit retest: 0.0721

What do the screens show for `CC1(C)CN=c2s/c(=C\c3ccc(Cl)cc3)c(=O)n2C1`?
Calpain2 inh: -35.9; Arbovirus anti: -1.1; KCC2 mod: 0.351; PKD1 kinase inh: -9.6; ROMK mod: -0.983; Mdm2 ligase inh: 0.1

What do the screens show for `O=S(=O)(Nc1cccc(-c2ccc3nncn3n2)c1)c1ccc(Cl)s1`?
Calpain2 inh: -32.3; Arbovirus anti: -2.0; KCC2 mod: 0.0955; PKD1 kinase inh: -4.8; Mdm2 ligase inh: -43.6

How did CCSCCOC(=O)C1=C(C)NC(=O)NC1c1cc(OC)ccc1OC (stereo unspecified) do in these assays?
Calpain2 inh: -10.8; Arbovirus anti: 13.2; PKD1 kinase inh: -2.9; Mdm2 ligase inh: -11.7

What do the screens show for `O=C(C[n+]1cccc2ccccc21)c1ccccc1`?
Calpain2 inh: 0.3; Arbovirus anti: 7.2; KCC2 mod: -0.259; PKD1 kinase inh: -4.8; ROMK mod: 0.427; Mdm2 ligase inh: 2.7

How did COc1cccc(C(=O)C2CCCN(C(=O)c3cccc(C#CC(C)(C)O)c3)C2)c1 (stereo unspecified) do in these assays?
Calpain2 inh: 15.6; Arbovirus anti: 8.5; KCC2 mod: -0.0326; PKD1 kinase inh: 1.6; ROMK mod: 1.66*; Mdm2 ligase inh: -11.6; ROMK hit retest: 0.0794

Results for Cc1ccc(C(=O)NC2CCN(CC(=O)Nc3cccc([N+](=O)[O-])c3)CC2)cc1 ?
Calpain2 inh: -3.7; Arbovirus anti: -6.0; KCC2 mod: -1.03; PKD1 kinase inh: 1.2; ROMK mod: -0.949; Mdm2 ligase inh: -4.2
